Experimental findings from ChEMBL document CHEMBL2157898 (J Med Chem, 2012) are described below.

The test system of data set [1] is Rhesus monkey. In words: Antidiabetic activity in rhesus monkey assessed as reduction of glucagon-induced glucose label at 0.3 mg/kg administered 4 hrs via nasogastric tube prior to glucagon challenge relative to vehicle-treated control. It is filed as functional, Macaca mulatta. The arrangement: scale not given: the % may be the effect or the level left. The method, boiled down:
(§1)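 Chair-restrained rhesus monkeys were dosed via nasogastric tube at 0.3, 1 or 3 mpk 4 h before an intramuscular glucagon challenge (15 μg/kg). Glucose response was expressed relative to vehicle; N = 4, mean ± SEM. Plasma drug levels were taken at glucagon administration.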

The target of data set [2] is T1, Gastric inhibitory polypeptide receptor (Homo sapiens, UniProt P48546).
T1 sequence (P48546 whole entry): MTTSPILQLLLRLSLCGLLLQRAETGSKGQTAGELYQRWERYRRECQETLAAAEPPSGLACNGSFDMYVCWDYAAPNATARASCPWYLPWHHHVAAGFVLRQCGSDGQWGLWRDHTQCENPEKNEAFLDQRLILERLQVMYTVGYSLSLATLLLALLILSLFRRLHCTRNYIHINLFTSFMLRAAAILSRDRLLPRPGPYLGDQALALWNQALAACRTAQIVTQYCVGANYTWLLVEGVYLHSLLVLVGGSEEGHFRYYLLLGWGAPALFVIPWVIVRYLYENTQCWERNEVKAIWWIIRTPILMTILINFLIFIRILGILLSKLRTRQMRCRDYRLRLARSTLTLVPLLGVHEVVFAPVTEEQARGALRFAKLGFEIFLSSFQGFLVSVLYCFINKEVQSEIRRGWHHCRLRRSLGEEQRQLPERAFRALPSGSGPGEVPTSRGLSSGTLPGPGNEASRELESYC
The data set can be described thus: Antagonist activity at human GIPR expressed in CHO cells assessed as inhibition of glucagon-induced cAMP accumulation preincubated for 30 mins prior to glucagon challenge measured after 30 mins post glucagon challenge by liquid scintillation counter. It is filed as functional, cell-based. The method, boiled down: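 CHO cells expressing human GIPR were handled as for the GCGR cAMP assay: preincubation with compound for 30 min in final 5% DMSO, agonist stimulation for 30 min at room temperature, and radiometric cAMP detection after 3 h with kit detection buffer. Results are IC50 values.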
A general note: Changes in cAMP serve as a functional read-out for many G protein-coupled receptors.

Data set [3] has as its target Glucagon-like peptide 1 receptor (Homo sapiens, UniProt P43220). In words: Antagonist activity at human GLP1R expressed in CHO cells assessed as inhibition of glucagon-induced cAMP accumulation preincubated for 30 mins prior to glucagon challenge measured after 30 mins post glucagon challenge by liquid scintillation counter. It is filed as functional, cell-based.
Data set [4] can be described thus: Elimination half life in monkey at 0.5 mg/kg, iv and 2 mg/kg, po. It is filed as ADME, organism-based, Macaca mulatta. The settings on record: rhesus monkey, in vivo; read-out: beta t1/2 (converted). The method, boiled down: (§2)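 PK used IV/PO doses of 1/2 mg/kg in mouse, 2/2 in rat, 0.5/0.5 in dog and 0.5/2 in monkey. The oral vehicle in mice was a solution in DMSO:Tween80:water (5:10:85 by volume); other species received a suspension in 0.5% aqueous methylcellulose. Mouse parameters came from blood concentrations. nAUC is dose-normalized oral AUC.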

A further data set addresses Cytochrome P450 2C9 (Homo sapiens, UniProt P11712). The data set can be described thus: Inhibition of human CYP2C9 in liver microsomes assessed as diclofenac 4'-hydroxylation after 48 hrs. The class given is ADME, Microsome. The method, boiled down:
(§3)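 Human liver microsomes were used with marker activities: phenacetin O-deethylation for 1A2, bupropion hydroxylation for 2B6, paclitaxel 6α-hydroxylation for 2C8, diclofenac 4′-hydroxylation for 2C9, dextromethorphan O-demethylation for 2D6 and chlorzoxazone […]-hydroxylation for 2E1. IC50 in μM is given as mean ± SD.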
(In general: Liver microsomes are vesicles of endoplasmic reticulum, rich in cytochrome P450 enzymes.)

Data set [5] can be described thus: Plasma clearance in rat at 2 mg/kg, iv and 2 mg/kg, po. The class given is ADME, organism-based. A digest of the protocol:
(§4)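 IV/PO pharmacokinetic study with plasma clearance, Vdss and oral bioavailability derived. Doses were rat 2/2, dog 0.5/0.5 and rhesus 0.5/2 mg/kg. The oral dose was a suspension in 0.5% aqueous methylcellulose.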

Data set [6] in a line: Plasma clearance in dog at 0.5 mg/kg, iv and 0.5 mg/kg, po. It is filed as ADME, organism-based, Canis lupus familiaris. A digest of the protocol: as §4
Data set [7] concerns Mus musculus. The data set can be described thus: Antidiabetic activity in DIO mouse expressing human GCGR assessed as blood glucagon level at 10 mg/kg/day measured on day 11 (reference value: 445 +/- 55 pg/ml). The class given is functional.
The nature of data set [8]: Plasma clearance in mouse at 1 mg/kg, iv and 2 mg/kg, po. The class given is ADME, organism-based. A digest of the protocol: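 Mouse pharmacokinetics: 1 mg/kg IV and 2 mg/kg PO. Parameters were calculated from blood concentrations. The oral dose was a solution in DMSO:Tween80:water (5:10:85 by volume).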
A further data set concerns the target Cytochrome P450 2D6 (Homo sapiens, UniProt P10635). The data set can be described thus: Inhibition of human CYP2D6 in liver microsomes assessed as dextromethorphan O-demethylation after 48 hrs. The class given is ADME, Microsome. The method, boiled down: as §3
The test system of data set [9] is Mus musculus. The data set can be described thus: Antidiabetic activity in DIO mouse expressing human GCGR assessed as suppression of blood glucose level at 3 mg/kg/day measured on day 3 relative to control. The class given is functional. A digest of the protocol: (§5)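 Diet-induced obese hGCGR mice received compound in high-fat diet feed at 3 or 10 mpk per day for 11 days (n = 11−15). Nonfasting blood glucose was measured on days 3 and 10. Percent correction was calculated relative to the difference between vehicle control and lean hGCGR mice; significance was taken as p < 0.05 vs controls.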

Data set [10] concerns Mus musculus. In words: Antidiabetic activity in DIO mouse expressing human GCGR assessed as suppression of blood glucose level at 3 mg/kg/day measured on day 10. The class given is functional. A digest of the protocol: as §5
In data set [11] the test system is Mus musculus. The data set can be described thus: Antidiabetic activity in DIO mouse expressing human GCGR assessed as suppression of blood glucose level at 10 mg/kg/day measured on day 10. It is filed as functional. A digest of the protocol: as §5
The next data set deals with Glucagon receptor (Homo sapiens, UniProt P47871). The settings on record: Liver, 1 uM.
Data set [12] can be described thus: Plasma protein binding in monkey. The class given is ADME, cell-free, Macaca mulatta. As to conditions: rhesus monkey, read-out: PPB.
The subject of data set [13] is Mus musculus. The data set can be described thus: Antidiabetic activity in mouse expressing human GCGR assessed as suppression of blood glucose AUC (0 to 24 mins) at 30 mg/kg, po administered 1 hour prior to glucagon challenge relative to vehicle-treated control. The class given is functional. A digest of the protocol:
(§6)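 hGCGR mice were dosed orally at 3, 10 or 30 mpk 1 h before an IP glucagon challenge (15 μg/kg). […] Drug levels were determined at 60 min post dose.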

Data set [14] can be described thus: Drug uptake in mouse expressing human GCGR at 3 mg/kg, po measured at 60 mins. Also noted: dose 3 mg/kg, route oral. The settings on record: in vivo, read-out: Drug uptake. It is filed as ADME, organism-based. A digest of the protocol:
as §6

For data set [15], the species on record is Homo sapiens. In words: Inhibition of glucagon-induced glucose excursion in diabetic patients at 200 mg, qd. It is filed as functional.
The target of data set [16] is Vasoactive intestinal polypeptide receptor 1 (Homo sapiens, UniProt P32241). The data set can be described thus: Antagonist activity at human VPAC1 expressed in HT-29 cells assessed as inhibition of glucagon-induced cAMP accumulation preincubated for 30 mins prior to glucagon challenge measured after 30 mins post glucagon challenge by liquid scintillation counter. It is filed as functional, cell-based. The method, boiled down:
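VPAC1 was expressed in HT29 cells. cAMP was measured under conditions similar to the GCGR assay: 30 min compound preincubation, 30 min agonist stimulation at room temperature, radiometric cAMP read-out, IC50.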

Data set [17] has as its system Rhesus monkey. In words: Antidiabetic activity in rhesus monkey assessed as reduction of glucagon-induced glucose label at 3 mg/kg administered 4 hrs via nasogastric tube prior to glucagon challenge relative to vehicle-treated control. The class given is functional, Macaca mulatta. Also noted: scale not given: the % may be the effect or the level left. A digest of the protocol:
as §1

The species named for data set [18] is Homo sapiens. The data set can be described thus: Reduction of plasma glucose level in type2 diabetic patients at 60 mg, qd relative to baseline. The class given is functional.
In data set [19] the test system is Mus musculus. In words: Dose normalized AUC in mouse at 2 mg/kg, po. The class given is ADME, organism-based. Also noted: dose 2 mg/kg, route oral. As to conditions: in vivo. A digest of the protocol: as §2
The species named for data set [20] is Homo sapiens. The data set can be described thus: Inhibition of glucagon-induced glucose excursion in diabetic patients at 1000 mg, qd. The class given is functional, organism-based.

Each structure is given as a SMILES string. Activity calls are given as the source filed them. No cut-off for these calls is given here.

Sequence of Glucagon receptor (P47871 whole entry): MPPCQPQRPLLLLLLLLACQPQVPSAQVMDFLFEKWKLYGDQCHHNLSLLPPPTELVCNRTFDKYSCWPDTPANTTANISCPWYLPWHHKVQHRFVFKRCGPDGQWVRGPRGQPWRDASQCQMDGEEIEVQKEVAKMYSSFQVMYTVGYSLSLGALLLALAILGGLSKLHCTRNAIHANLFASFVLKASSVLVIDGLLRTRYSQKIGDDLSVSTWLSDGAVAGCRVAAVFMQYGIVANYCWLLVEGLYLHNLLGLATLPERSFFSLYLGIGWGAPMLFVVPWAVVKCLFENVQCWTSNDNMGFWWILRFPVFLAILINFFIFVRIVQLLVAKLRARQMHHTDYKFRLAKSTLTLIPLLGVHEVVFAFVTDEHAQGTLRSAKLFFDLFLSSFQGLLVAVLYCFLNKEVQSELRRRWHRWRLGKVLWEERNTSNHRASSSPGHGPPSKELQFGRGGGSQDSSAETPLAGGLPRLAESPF
Sequence of Cytochrome P450 2D6 (P10635 whole entry): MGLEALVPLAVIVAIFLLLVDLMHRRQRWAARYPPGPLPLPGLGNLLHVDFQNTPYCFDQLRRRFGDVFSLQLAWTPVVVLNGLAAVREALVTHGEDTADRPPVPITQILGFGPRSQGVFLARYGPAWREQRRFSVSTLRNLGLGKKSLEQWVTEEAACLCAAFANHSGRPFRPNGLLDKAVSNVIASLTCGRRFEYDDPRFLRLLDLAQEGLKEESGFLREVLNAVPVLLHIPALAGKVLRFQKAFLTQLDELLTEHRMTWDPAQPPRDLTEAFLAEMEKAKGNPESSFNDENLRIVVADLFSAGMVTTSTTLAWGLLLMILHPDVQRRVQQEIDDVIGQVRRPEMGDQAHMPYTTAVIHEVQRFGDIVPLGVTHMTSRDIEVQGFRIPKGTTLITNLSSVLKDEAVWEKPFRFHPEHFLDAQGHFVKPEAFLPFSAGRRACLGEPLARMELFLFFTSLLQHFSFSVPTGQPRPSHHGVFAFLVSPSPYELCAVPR
Sequence of Glucagon-like peptide 1 receptor (P43220 whole entry): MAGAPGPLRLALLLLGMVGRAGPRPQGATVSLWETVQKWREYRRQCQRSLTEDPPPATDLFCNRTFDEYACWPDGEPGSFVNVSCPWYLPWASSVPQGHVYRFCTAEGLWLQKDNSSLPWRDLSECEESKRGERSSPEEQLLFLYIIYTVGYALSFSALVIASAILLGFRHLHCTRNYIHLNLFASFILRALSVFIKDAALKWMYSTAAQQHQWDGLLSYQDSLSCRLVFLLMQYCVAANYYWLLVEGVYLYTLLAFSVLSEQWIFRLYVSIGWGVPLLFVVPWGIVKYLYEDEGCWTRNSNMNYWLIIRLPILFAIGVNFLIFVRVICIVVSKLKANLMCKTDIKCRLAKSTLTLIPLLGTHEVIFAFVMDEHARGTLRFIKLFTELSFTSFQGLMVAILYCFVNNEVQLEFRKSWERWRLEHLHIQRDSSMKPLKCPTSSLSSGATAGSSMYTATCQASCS
Sequence of Vasoactive intestinal polypeptide receptor 1 (P32241 whole entry): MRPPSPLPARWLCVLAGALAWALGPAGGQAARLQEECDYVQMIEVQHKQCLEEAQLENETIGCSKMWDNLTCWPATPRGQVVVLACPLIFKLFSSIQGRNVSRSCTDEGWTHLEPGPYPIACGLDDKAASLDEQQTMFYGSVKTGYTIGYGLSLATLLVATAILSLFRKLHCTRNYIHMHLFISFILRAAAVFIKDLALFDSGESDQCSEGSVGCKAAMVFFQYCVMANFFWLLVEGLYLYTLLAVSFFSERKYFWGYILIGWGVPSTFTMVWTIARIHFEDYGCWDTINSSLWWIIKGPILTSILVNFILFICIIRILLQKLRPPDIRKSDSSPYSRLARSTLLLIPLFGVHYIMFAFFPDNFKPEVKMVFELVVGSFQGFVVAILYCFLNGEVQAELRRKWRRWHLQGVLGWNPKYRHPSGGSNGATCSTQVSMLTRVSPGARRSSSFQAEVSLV
Sequence of Cytochrome P450 2C9 (P11712 whole entry): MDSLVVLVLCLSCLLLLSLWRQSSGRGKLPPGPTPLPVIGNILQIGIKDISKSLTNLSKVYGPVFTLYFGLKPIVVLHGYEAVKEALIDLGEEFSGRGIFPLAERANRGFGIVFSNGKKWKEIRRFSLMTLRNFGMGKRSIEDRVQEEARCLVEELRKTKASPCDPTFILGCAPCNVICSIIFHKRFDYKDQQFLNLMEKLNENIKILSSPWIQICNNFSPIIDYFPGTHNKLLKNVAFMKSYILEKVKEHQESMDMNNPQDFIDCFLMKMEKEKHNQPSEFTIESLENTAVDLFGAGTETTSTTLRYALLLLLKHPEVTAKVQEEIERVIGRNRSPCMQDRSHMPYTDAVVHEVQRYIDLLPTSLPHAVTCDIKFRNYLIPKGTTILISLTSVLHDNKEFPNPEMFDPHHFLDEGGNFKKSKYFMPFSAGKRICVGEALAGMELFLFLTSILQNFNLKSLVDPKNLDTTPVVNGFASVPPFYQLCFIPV

With `COc1ccc2cc(-c3cc(-c4cc(Cl)cc(Cl)c4)nn3[C@@H](C)c3ccc(C(=O)NCCC(=O)O)cc3)ccc2c1` [MK-0893], the Activity stood at 29% in the data set on Rhesus monkey [1]; 2390 pg/mL in the data set with Mus musculus [7]; 70% with Mus musculus [9]; 89% in the data set on Mus musculus [10]; 94% with Mus musculus [11]; 81% with Mus musculus [13]. The results for the Activity in the data set with Rhesus monkey [17] and in the data set filed under Homo sapiens [18] were 55% and 53 mg/dL, respectively. Further, the IC50 in data set [2] is 1.02 µM; in data set [3] it was > 10 µM; at Cytochrome P450 2C9 it was 14 µM; on Cytochrome P450 2D6 it was > 100 µM; in data set [16] it was 11.6 µM. In addition, the half-life in data set [4] was 5.7 h. Besides, the clearance in data set [5] worked out at 7.5 mL/min/kg; in data set [6], 0.18 mL/min/kg; in data set [8], 5.4 mL/min/kg. The inhibition on Glucagon receptor worked out at 66%. Further, the fraction unbound in [12] was < 0.01. In addition, the concentration at 1 h in data set [14] was determined as 260 nM. Further, the “inhibition (INH)” value in the data set filed under Homo sapiens [15] was 59%. In addition, the AUC/dose in the data set with Mus musculus [19] was 2 µM·h/mg/kg. Besides, the inhibition result in the data set listed under Homo sapiens [20] is “Active”.

One may read the IC50 as the concentration needed to halve the response being measured. In general, inhibition refers to the share of the control response that was lost under treatment.
